Test results published in paper PMC3040319 (Pharmaceutical Research, 2010).
Where two headings read alike, the source gives them in different places.

What was measured:
[1] = tested on: primary mouse hepatocytes; assay type: in vitro ADME; conditions: 30 min exposure
Oct1+/+ and Oct1-/- mice = assay: Toxicity study of oxaliplatin in Oct1+/+ and Oct1-/- mice; assay type: in vivo, mouse; conditions: 6 mg/kg i.p. once daily for 5 days
[2] = Tissue accumulation of platinum in Oct1+/+ and Oct1-/- mice; assay type: in vivo, mouse; conditions: 1 h after 8 mg/kg i.v.
Summary of the method: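 Male FVB Oct1+/+ and Oct1-/- mice (8 weeks) were given 8 mg/kg in saline i.v. by tail vein and killed 1 h later. Liver, kidney, heart, lung, brain, intestine, spleen and muscle were snap-frozen. Total Pt was measured by ICP-MS in 10–30 mg tissue and reported as nmol/g tissue; plasma was reported in μM.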

With `O=C1[O][Pt]2([NH][C@@H]3CCCC[C@H]3[NH]2)[O]C1=O` [oxaliplatin, Oxaliplatin, reference compound] the “hepatocellular uptake rate, wild-type as fold of Oct1-/-” value ([1]; 1 μM) was 1.8 fold, the “hepatocellular uptake rate, wild-type as fold of Oct1-/-” value ([1]; 5 μM) was 1.4 fold and the hepatocellular uptake rate ([1]; hepatocytes from Oct1-/- mice, 1 μM) was 0.855 ± 0.184 pmol/mg protein/hr. For the same compound, the hepatocellular uptake rate ([1]; hepatocytes from Oct1-/- mice, 5 μM) was 3.97 ± 0.500 pmol/mg protein/hr, the hepatocellular uptake rate ([1]; hepatocytes from Oct1 wild-type mice, 1 μM) was 1.54 ± 0.300 pmol/mg protein/hr and the hepatocellular uptake rate ([1]; hepatocytes from Oct1 wild-type mice, 5 μM) was 5.55 ± 0.384 pmol/mg protein/hr. For the same compound, the “relative body weight loss” value (Oct1+/+ and Oct1-/- mice; Oct1+/+ mice) was 15.1%, the “relative body weight loss” value (Oct1+/+ and Oct1-/- mice; Oct1-/- mice) was 6.8% and the liver histopathology examination (Oct1+/+ and Oct1-/- mice; either Oct1+/+ or Oct1-/- mice) was “no clear sign of liver damage”. The plasma concentration ([2]; Oct1+/+ mice) was 5.96 ± 0.54 µM and the plasma concentration ([2]; Oct1-/- mice) was 6.69 ± 0.62 µM.
